How the values were obtained:
[1] = test system: Plasmodium falciparum; test: Antiplasmodial activity against multidrug-resistant Plasmodium falciparum K1 infected in human erythrocytes after 48 hrs by [3H]-hypoxanthine incorporation assay; assay type: functional, organism-based
Outline: (§1)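 Modified [3H]-hypoxanthine incorporation assay against P. falciparum NF54 (sensitive) and K1 (multidrug-resistant). Values are means of ≥2 or ≥3 independent experiments. The resistance index is the K1 IC50 divided by the NF54 IC50.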

[2] = test system: Plasmodium falciparum; test: Antiplasmodial activity against chloroquine-sensitive Plasmodium falciparum NF54 infected in human erythrocytes after 48 hrs by [3H]-hypoxanthine incorporation assay; assay type: functional, organism-based; outline: as §1
[3] = test system: Plasmodium falciparum; test: Resistance index, ratio of IC50 for multidrug-resistant Plasmodium falciparum K1 to IC50 for chloroquine-sensitive Plasmodium falciparum NF54; assay type: functional; outline: as §1
[4] = test system: CHO; test: Cytotoxicity against CHO cells by MTT assay; assay type: cell-based; details: Cricetulus griseus
Outline: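 CHO cells, MTT assay. Stocks 20 mg/mL in DMSO, diluted in complete medium; undissolved samples tested as suspensions. Emetine served as reference (10-fold dilutions, 6 concentrations, lowest 0.001 µg/mL). IC50 derived from full dose–response curves by non-linear fitting.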

[5] = Selectivity index, ratio of IC50 for CHO cells to IC50 for chloroquine-sensitive Plasmodium falciparum NF54; assay type: toxicity, cell-based; details: hamster, read-out: Ratio IC50
[6] = Inhibition of beta haematin formation after 5 to 6 hrs by pyridine-ferrichrome method; assay type: physicochemical
Outline: (§2)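 Modified β-haematin inhibition assay. Compounds from DMSO stocks, 0–1000 µM final, in duplicate. NP-40 added (30.55 µM). Haematin suspension added to give 0.5 M acetate pH 4.8 and 100 µM haematin, then incubated 5–6 h at 37 °C. Free haeme detected with pyridine/H2O/acetone/0.2 M HEPES pH 7.4 reagent (final pyridine ~5% v/v) plus acetone, and absorbance read.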

[7] = Lipophilicity, log P of the compound; assay type: physicochemical; details: octanol/water
[8] = test system: Plasmodium falciparum; test: Resistance index, ratio of IC50 for multidrug-resistant Plasmodium falciparum K1 to IC50 for Plasmodium falciparum W2; assay type: functional
[9] = Inhibition of beta haematin formation at 1000 uM after 5 to 6 hrs by pyridine-ferrichrome method; assay type: physicochemical; outline: as §2
[10] = Metabolic stability in human liver microsomes assessed as compound remaining at […] after 30 mins by HPLC-MS/MS analysis in presence of NADPH; assay type: ADME; details: read-out: Stability
[11] = Metabolic stability in BALB/c mouse liver microsomes assessed as compound remaining at […] after 30 mins by HPLC-MS/MS analysis in presence of NADPH; assay type: ADME; details: read-out: Stability
[12] = Stability of the compound by potassium cyanide trapping method; assay type: physicochemical
[13] = Stability of the compound by methoxylamine trapping method; assay type: physicochemical
[14] = Drug metabolism assessed as ratio of sum of compound adduct peak area to clozapine adduct peak area by GSH trapping method; assay type: physicochemical
[15] = test system: Plasmodium berghei; test: Antimalarial activity against GFP-transfected Plasmodium berghei ANKA infected in mouse assessed as reduction in parasitemia at 50 mg/kg, po qd administered for 4 days measured on day 4 post last dose by flow cytometric analysis relative to control; assay type: functional; parameters: scale not given: the % may be the effect or the level left
[16] = test system: Plasmodium berghei; test: Antimalarial activity against GFP-transfected Plasmodium berghei ANKA infected in mouse assessed as mean survival days at 50 mg/kg, po qd administered for 4 days; assay type: functional
Outline: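 Mice (n = 3) infected with GFP-transfected P. berghei ANKA. Compound given orally, dissolved in a vehicle containing ethanol and diluted 10× with water. Multi-dose arms were dosed once daily on four consecutive days (4, 24, 48, 72 h post-infection). Parasitaemia was measured by flow cytometry, detection limit 0.1%. Activity is % reduction relative to controls. Survival was followed for 30 days.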

Compound	IC50 [1]	IC50 [2]	Ratio IC50 [3]	IC50 [4]	selectivity ratio [5]	IC50 [6]	logP [7]	also measured
Clc1ccc2c(Nc3ccc4oc(NCCN5CCOCC5)nc4c3)ccnc2c1	0.198 µM	0.108 µM	1.83	124 µM	1150	80 µM	–	–
Clc1ccc2c(Nc3ccc4oc(NCc5ccncc5)nc4c3)ccnc2c1	1.55 µM	0.63 µM	2.47	> 240 µM	–	93 µM	4.55	–
Clc1ccc2c(Nc3ccc4sc(NCCN5CCCC5)nc4c3)ccnc2c1	–	–	–	–	–	–	–	Ratio IC50 [8]: 1.17
O=[N+]([O-])c1ccc2oc(N3CCN(c4ccccc4)CC3)nc2c1	> 20 µM	> 20 µM	–	–	–	–	–	inhibition (INH) [9]: Not Active
CC[C@H]1CN2CCc3cc(OC)c(OC)cc3[C@@H]2C[C@@H]1C[C@H]1NCCc2cc(OC)c(OC)cc21 [EMETINE]	–	–	–	0.104 µM	–	–	–	–
Clc1ccc2c(Nc3ccc4oc(NCc5cccnc5)nc4c3)ccnc2c1	0.704 µM	0.309 µM	2.28	164 µM	532	100 µM	4.68	–
CN(C)CCCNc1nc2cc(Nc3ccnc4cc(Cl)ccc34)ccc2o1	0.149 µM	0.019 µM	7.84	12.6 µM	665	174 µM	3.44	remaining at 0.5 h [10]: 78%; remaining at 0.5 h [11]: 44%
CCNc1nc2cc(Nc3ccnc4cc(Cl)ccc34)ccc2[nH]1	–	–	–	–	–	–	–	Stability [12]: Unstable; Stability [13]: Unstable; Ratio IC50 [8]: 0.5
Clc1ccc2c(Nc3ccc4oc(NCCCN5CCOCC5)nc4c3)ccnc2c1	0.08 µM	0.039 µM	2.05	13.7 µM	351	80.1 µM	3.09	remaining at 0.5 h [10]: 27%; remaining at 0.5 h [11]: 26%
COCCc1nc2cc(Nc3ccnc4cc(Cl)ccc34)ccc2o1	2.11 µM	1.09 µM	1.93	–	–	–	3.11	–
Clc1ccc2oc(N3CCN(c4ccccc4)CC3)nc2c1	> 20 µM	> 20 µM	–	–	–	–	–	inhibition (INH) [9]: Not Active
Clc1ccc2c(Nc3ccc(NCCN4CCOCC4)nc3)ccnc2c1	–	–	–	–	–	–	–	Ratio IC50 [8]: 1.78
O=[N+]([O-])c1ccc2oc(NCCc3ccccn3)nc2c1	> 20 µM	> 20 µM	–	–	–	–	–	inhibition (INH) [9]: Not Active
CN1CCN(c2nc3cc([N+](=O)[O-])ccc3o2)CC1	> 20 µM	> 20 µM	–	–	–	–	–	inhibition (INH) [9]: Not Active
CCN(CC)CCCNc1nc2cc(Nc3ccnc4cc(Cl)ccc34)ccc2o1	0.085 µM	0.014 µM	6.07	6.37 µM	455	165 µM	4.12	remaining at 0.5 h [10]: 70%; remaining at 0.5 h [11]: 70%
Clc1ccc2c(Nc3ccc(NCCN4CCCC4)nc3)ccnc2c1	–	–	–	–	–	–	–	Ratio IC50 [8]: 4.38
CN1CCN(Nc2nc3cc(Nc4ccnc5cc(Cl)ccc45)ccc3o2)CC1	0.24 µM	0.144 µM	1.67	122 µM	849	73.3 µM	2.6	–
CCN(CC)CCNc1nc2cc(Nc3ccnc4cc(Cl)ccc34)ccc2[nH]1	–	–	–	–	–	–	–	Ratio IC50 [8]: 4.14
Clc1ccc2c(Nc3ccc4oc(NCCc5ccccn5)nc4c3)ccnc2c1	0.851 µM	0.402 µM	2.12	> 240 µM	–	63 µM	4.42	–

Compound	IC50 [1]	IC50 [2]	Ratio IC50 [3]	IC50 [4]	selectivity ratio [5]	IC50 [6]	logP [7]	also measured
Clc1ccc2c(Nc3ccc4sc(NCCN5CCCCC5)nc4c3)ccnc2c1	–	–	–	–	–	–	–	Ratio [14]: 0.88; Ratio IC50 [8]: 0.54
Clc1ccc2c(Nc3ccc4oc(NCCN5CCCCC5)nc4c3)ccnc2c1	0.024 µM	0.01 µM	2.4	7.58 µM	758	89 µM	4.11	remaining at 0.5 h [10]: 71%; remaining at 0.5 h [11]: 41%; Activity [15]: 99.9%; MSD [16]: 27 days
Clc1ccc2c(Nc3ccc4sc(NCCN5CCOCC5)nc4c3)ccnc2c1	–	–	–	–	–	–	–	Ratio [14]: 1.13; Ratio IC50 [8]: 0.63
CCN(CC)CCNc1nc2cc(Nc3ccnc4cc(Cl)ccc34)ccc2o1	0.042 µM	0.011 µM	3.82	11.5 µM	1040	244 µM	–	remaining at 0.5 h [10]: 78%; remaining at 0.5 h [11]: 74%
O=C1CCCN1CCCNc1nc2cc(Nc3ccnc4cc(Cl)ccc34)ccc2o1	0.773 µM	1.88 µM	0.41	29.6 µM	15.8	97.5 µM	2.88	–
CCN(CC)c1nc2cc(Nc3ccnc4cc(Cl)ccc34)ccc2o1	1.38 µM	0.512 µM	2.69	229 µM	448	50.7 µM	4.78	–
Clc1cccc(N2CCN(c3nc4cc(Nc5ccnc6cc(Cl)ccc56)ccc4o3)CC2)c1	0.412 µM	0.202 µM	2.04	172 µM	852	24.7 µM	6.57	remaining at 0.5 h [10]: 36%; remaining at 0.5 h [11]: > 99%
Clc1ccc2c(Nc3ccc4oc(NCc5ccccn5)nc4c3)ccnc2c1	0.883 µM	0.406 µM	2.17	> 240 µM	–	106 µM	–	–
CN(C)CCCNc1nc2cc([N+](=O)[O-])ccc2o1	11 µM	> 20 µM	–	–	–	–	–	inhibition (INH) [9]: Not Active
CCNc1nc2cc(Nc3ccnc4cc(Cl)ccc34)ccc2o1	–	0.466 µM	2.15	–	–	80.2 µM	3.75	Stability [12]: Unstable; Stability [13]: Unstable; Ratio IC50 [8]: 1.88; remaining at 0.5 h [10]: 81%; remaining at 0.5 h [11]: 1%
O=[N+]([O-])c1ccc2oc(NCCN3CCCC3)nc2c1	2.93 µM	1.64 µM	–	–	–	–	–	inhibition (INH) [9]: Not Active
Clc1ccc2c(Nc3ccc4[nH]c(NCCN5CCCCC5)nc4c3)ccnc2c1	–	–	–	–	–	–	–	Ratio IC50 [8]: 0.02
CN1CCN(c2nc3cc(Nc4ccnc5cc(Cl)ccc45)ccc3o2)CC1	0.099 µM	0.051 µM	1.94	> 240 µM	–	71.7 µM	3.9	remaining at 0.5 h [10]: 61%; remaining at 0.5 h [11]: 18%
Clc1cccc(CNc2nc3cc(Nc4ccnc5cc(Cl)ccc45)ccc3o2)c1	0.223 µM	0.124 µM	1.8	25.7 µM	207	27.1 µM	5.7	–
CN(C)Cc1nc2cc(Nc3ccnc4cc(Cl)ccc34)ccc2o1	0.411 µM	0.213 µM	1.93	–	–	–	–	–
CCN(CC)c1nc2cc([N+](=O)[O-])ccc2o1	> 20 µM	> 20 µM	–	–	–	–	–	inhibition (INH) [9]: Not Active
O=[N+]([O-])c1ccc2oc(NCc3ccccn3)nc2c1	> 20 µM	> 20 µM	–	–	–	–	–	inhibition (INH) [9]: Not Active
Clc1ccc2c(Nc3ccc4oc(N5CCN(c6ccccc6)CC5)nc4c3)ccnc2c1	0.875 µM	0.274 µM	3.19	28.7 µM	105	29.6 µM	6.05	–

From ChEMBL document CHEMBL3603782, “Antimalarial benzoheterocyclic 4-aminoquinolines: Structure-activity relationship, in vivo evaluation, mechanistic and bioactivation studies” (Bioorg Med Chem, 2015)
